Results from ChEMBL document CHEMBL4699593, “Identification of 2,4-Disubstituted Imidazopyridines as Hemozoin Formation Inhibitors with Fast-Killing Kinetics and In Vivo Efficacy in the Plasmodium falciparum NSG Mouse Model” (J Med Chem, 2020).
The source made the active and inactive calls. The rule behind the calls is not given here.

Experiments:
[1] = Dose normalized AUC (0 to 24 hrs) in Plasmodium falciparum 3D70087/N9 infected NSG mouse at 5 mg/kg, po by LC-MS/MS analysis; format: ADME, organism-based; conditions: in vivo
Procedure, shortened: (§1)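 Oral (PO) dosing of NSG (NODscidIL2Rγnull) mice infected with P. falciparum. Cmax and AUC0–24 are taken from the infected-mouse PK analysis and are also expressed divided by dose.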

[2] = Dose normalized Cmax in Plasmodium falciparum 3D70087/N9 infected NSG mouse at 5 mg/kg, po by LC-MS/MS analysis; format: ADME, organism-based; conditions: in vivo
Procedure, shortened: (§2)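 P. falciparum-infected NSG mice received escalating single oral doses of 1.5, 5, 15, 50 and 100 mg/kg.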

[3] = Tmax in Plasmodium falciparum 3D70087/N9 infected NSG mouse at 100 mg/kg, po by LC-MS/MS analysis; format: ADME, organism-based; conditions: in vivo; procedure, shortened: as §2
[4] = Oral bioavailability in Balb/C mouse at 20 mg/kg by LC-MS/MS analysis; format: ADME, organism-based; conditions: in vivo
Procedure, shortened: (§3)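 Healthy Balb/c mice were given the compound i.v. or orally. Parameters come from non-compartmental analysis: AUC from 0 h to t_last, blood clearance, volume at steady state, terminal half-life, Tmax. Oral bioavailability F is derived from the i.v. and p.o. data.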

[5] = test system: Plasmodium falciparum; test: Antimalarial activity against asexual ring stage of Plasmodium falciparum NF54 measured after 24 hrs by [3H]hypoxanthine incorporation assay; format: functional, organism-based
Procedure, shortened: (§4)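 Tested on a synchronized asexual blood-stage culture of P. falciparum, with IC50 determined separately for the ring and the schizont stage.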

[6] = Cmax in Plasmodium falciparum 3D70087/N9 infected NSG mouse at 5 mg/kg, po by LC-MS/MS analysis; format: ADME, organism-based; set-up: route oral, dose 5 mg/kg; conditions: in vivo; procedure, shortened: as §1
[7] = Cmax in Plasmodium falciparum 3D70087/N9 infected NSG mouse at 200 mg/kg, po by LC-MS/MS analysis; format: ADME, organism-based; set-up: route oral, dose 200 mg/kg; conditions: in vivo; procedure, shortened: as §1
[8] = Tmax in Plasmodium falciparum 3D70087/N9 infected NSG mouse at 5 mg/kg, po by LC-MS/MS analysis; format: ADME, organism-based; conditions: in vivo; procedure, shortened: as §2
[9] = Drug metabolism in mouse blood assessed as oxidation and glucuronidation by LC-MS/MS analysis; format: ADME, tissue-based
[10] = Dose normalized Cmax in Balb/c mouse at 20 mg/kg, po by LC-MS/MS analysis; format: ADME, organism-based; conditions: in vivo
Procedure, shortened: (§5)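 Healthy Balb/c mice dosed i.v. or orally. Parameters come from non-compartmental analysis of compound concentration over time. […] Clearance is blood clearance (CL_b).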

[11] = Ratio of unbound average drug concentration in Balb/c mouse at 20 mg/kg, po measured at 24 hrs to IC50 for antiplasmodial activity against multidrug-sensitive Plasmodium falciparum NF54 asexual blood stage assessed as reduction in parasite growth after 72 hrs by LDH assay; format: organism-based; conditions: in vivo
[12] = AUC (0 to 24 hrs) in Plasmodium falciparum 3D70087/N9 infected NSG mouse at 200 mg/kg, po by LC-MS/MS analysis; format: ADME, organism-based; set-up: time < 24 hr, route oral, dose 200 mg/kg; conditions: in vivo; procedure, shortened: as §1
[13] = Dose normalized Cmax in Plasmodium falciparum 3D70087/N9 infected NSG mouse at 15 mg/kg, po by LC-MS/MS analysis; format: ADME, organism-based; conditions: in vivo; procedure, shortened: as §1
[14] = Drug recovery in mouse urine by LC-MS/MS analysis; format: ADME, tissue-based; conditions: in vivo
[15] = AUC (0 to t) in Balb/C mouse at 20 mg/kg, po by LC-MS/MS analysis; format: ADME, organism-based; set-up: dose 20 mg/kg; conditions: in vivo; procedure, shortened: as §5
[16] = Selectivity index, ratio of CC50 for cytotoxicity against CHO cells assessed as reduction in cell viability to IC50 for antiplasmodial activity against multidrug-sensitive Plasmodium falciparum NF54 assessed as reduction in parasite growth; format: toxicity, cell-based; conditions: hamster, read-out: Ratio CC50/IC50
[17] = Dose normalized AUC (0 to 24 hrs) in Balb/c mouse at 20 mg/kg, po by LC-MS/MS analysis; format: ADME, organism-based; conditions: in vivo; procedure, shortened: as §5
[18] = Dose normalized AUC (0 to 24 hrs) in Plasmodium falciparum 3D70087/N9 infected NSG mouse at 200 mg/kg, po by LC-MS/MS analysis; format: ADME, organism-based; conditions: in vivo; procedure, shortened: as §1
[19] = Lipophilicity, log D of compound at pH 6; format: physicochemical; conditions: buffer
[20] = Dose normalized AUC (0 to 24 hrs) in Plasmodium falciparum 3D70087/N9 infected NSG mouse at 100 mg/kg, po by LC-MS/MS analysis; format: ADME, organism-based; conditions: in vivo; procedure, shortened: as §1
[21] = test system: Plasmodium falciparum; test: Antiplasmodial activity against early stage (I to III) Plasmodium falciparum NF54 gametocytes at 5 uM incubated for 48 hrs under hypoxia condition by luciferase reporter gene assay relative to control; format: functional
[22] = Drug metabolism in mouse blood assessed as N-demethylation by LC-MS/MS analysis; format: ADME, tissue-based
[23] = test system: Plasmodium falciparum; test: Antimalarial activity against Plasmodium falciparum 3D70087/N9 infected in NOD-SCID IL2Rgamma null mouse assessed as parasitemia at 50 mg/kg, po qd administered for 4 days measured on day 6 post-infection by microscopy based flow cytometry; format: functional, organism-based; conditions: time 4.0 day
Procedure, shortened: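 NSG mice were infected with P. falciparum and given oral compound once daily for 4 days at 50 mg/kg, starting three days after inoculation. Parasitemia was followed to day 6 post-infection against the limit of detection.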

[24] = Lipophilicity, log D of compound at pH 7.4; format: physicochemical; conditions: buffer
[25] = Cmax in Plasmodium falciparum 3D70087/N9 infected NSG mouse at 1.5 mg/kg, po by LC-MS/MS analysis; format: ADME, organism-based; set-up: route oral, dose 1.5 mg/kg; conditions: in vivo; procedure, shortened: as §1
[26] = test system: Plasmodium falciparum; test: Antimalarial activity against asexual schizont stage of Plasmodium falciparum NF54 measured after 24 hrs by [3H]hypoxanthine incorporation assay; format: functional, organism-based; procedure, shortened: as §4
[27] = Tmax in Balb/C mouse at 20 mg/kg, po by LC-MS/MS analysis; format: ADME, organism-based; conditions: in vivo; procedure, shortened: as §3
[28] = Cmax in Plasmodium falciparum 3D70087/N9 infected NSG mouse at 15 mg/kg, po by LC-MS/MS analysis; format: ADME, organism-based; set-up: route oral, dose 15 mg/kg; conditions: in vivo; procedure, shortened: as §1
[29] = AUC (0 to 24 hrs) in Plasmodium falciparum 3D70087/N9 infected NSG mouse at 5 mg/kg, po by LC-MS/MS analysis; format: ADME, organism-based; set-up: time < 24 hr, route oral, dose 5 mg/kg; conditions: in vivo; procedure, shortened: as §1
[30] = Dose normalized Cmax in Plasmodium falciparum 3D70087/N9 infected NSG mouse at 50 mg/kg, po by LC-MS/MS analysis; format: ADME, organism-based; conditions: in vivo; procedure, shortened: as §2
[31] = Terminal half life in Balb/C mouse at 2 mg/kg, iv by LC-MS/MS analysis; format: ADME, organism-based; conditions: in vivo, read-out: beta t1/2 (converted); procedure, shortened: as §3
[32] = test system: Hemozoin; test: Inhibition of beta-hematin formation assessed as reduction in hemozoin formation incubated for 5 hrs by NP40 detergent-mediated assay
Procedure, shortened: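 Synthetic hemozoin (β-hematin) formation is driven by the detergent Nonidet P-40. Pyridine is then added to detect unreacted hematin. IC50 is derived from this read-out.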

[33] = test system: Plasmodium falciparum; test: Antiplasmodial activity against early ring-stage synchronized Plasmodium falciparum assessed as increase in free heme after 32 hrs by Giemsa-staining based haemocytometric counting method; format: functional, organism-based
Procedure, shortened: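 Whole-parasite cell fractionation assay run as a dose response. Free heme and hemozoin were measured intracellularly across increasing compound concentrations.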

[34] = Cmax in Balb/C mouse at 20 mg/kg, po by LC-MS/MS analysis; format: ADME, organism-based; set-up: route oral, dose 20 mg/kg; conditions: in vivo; procedure, shortened: as §5

With `CN1CCN(CC2CCN(c3nccc4[nH]c(-c5cc(F)cc(F)c5)nc34)CC2)CC1` the AUC/dose [1] was 34 µM·kg·min/mg, the Cmax/dose [2] was 0.03 µM·kg/mg and the Tmax [3] was 1 h. The bioavailability [4] was 83%, the IC50 [5] was 27 nM and the Cmax [6] was 130 nM. The Cmax [7] was 2840 nM, the Tmax [8] was 2.5 h and the Drug metabolism [9] was “Metabolite_Detected”. It also gave a Cmax/dose [10] of 0.08 µM·kg/mg, a Ratio [11] of 4.5 and an AUC(0-t) at 24 h [12] of 51.7 µM·h. The Cmax/dose [13] was 0.05 µM·kg/mg, the Drug recovery [14] was “Active” and the AUCt [15] was 20 µM·h. It also gave a selectivity ratio [16] of 1040, an AUC/dose [17] of 60 µM·kg·min/mg and an AUC/dose [18] of 62 µM·kg·min/mg. The logD [19] was 0.4, the AUC/dose [20] was 51 µM·kg·min/mg and the inhibition at 5 µM [21] was < 50%. The Drug metabolism [22] was “Metabolite_Detected”, the Activity [23] was “Below limit of detection” and the logD [24] was 2.6. For the same molecule, the Cmax [25] was 40 nM, the IC50 [26] was 60 nM and the Tmax [27] was 1.7 h. It also gave a Cmax [28] of 810 nM, an AUC [29] of 170 µM·min and a Cmax/dose [30] of 0.06 µM·kg/mg. For the same molecule, the half-life [31] was 23.1 h, the IC50 [32] was 24000 nM and the Activity [33] was “inactive”. It also gave a Cmax [34] of 1500 nM.
